In ChEMBL document CHEMBL4513216, “Probing the Open Global Health Chemical Diversity Library for Multistage-Active Starting Points for Next-Generation Antimalarials” (ACS Infect Dis, 2020):

Test: Toxicity liver stage against HepG2, at 10uM
Format: cell-based
Design: test concentration 10 uM, cell line HepG2-A16-CD81EGFP
Settings: human, HepG2-A16-CD81EGFP cells; read-out: INHIBITION
Summary of the method: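 Uninfected HepG2-A16-CD81EGFP cells, 3 × 10^3 per well, 1536-well, plated on prespotted compound at 10 μM final, parasite-free screening media added to match infected plates; puromycin 10 μM positive, DMSO 0.5% negative; run in parallel with 48 h PbLuc assay at 37 °C, 5% CO2; viability by CellTiter-Glo luminescence, normalized to controls.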

Structure (SMILES) | cytotoxicity at 10 µM [%]
CC(C)NC(=O)[C@H](C)NC(=O)N1CCN(c2ccc(Cl)cc2)CC1 | 0.592
Cc1ccc(S(=O)(=O)c2ncccc2CN2CCOCC2)cc1 | -41
Cn1cccc1C(O)CNS(=O)(=O)Cc1ccccc1 (stereo unspecified) | -37.1
CCSc1ccccc1C(=O)NCCN1CCC(c2cccs2)CC1 | -7.98
CN(C)c1ccc(C(O)CNS(=O)(=O)C2CC2)cc1 (stereo unspecified) | -4.99
CCOCC1COCCC12CCN(C(=O)C1=CCCC1)CC2 (stereo unspecified) | -2.35
CC(=O)NCC(=O)N1CCc2nc(-c3ccccc3)nc(C)c2CC1 | -2.54
O=S(=O)(C1CC1)N1CCc2ncc(Cn3cccn3)n2CC1 | 9.58
Cc1nc(-c2ccc(F)cc2)nc2c1CCN(C(=O)CN(C)C)CC2 | -1.65
CCOC(=O)C1CN(C(=O)COC)Cc2ncn(CC)c21 (stereo unspecified) | 6.01
COC1COC2(CCN(C(=O)c3ncccn3)CC2)C1 (stereo unspecified) | 6.07
Cc1nc([C@@H]2C[C@@H]3CCN(Cc4cnn(C)c4)C[C@H]3O2)sc1C | -3.49
O=C(c1ccc(Cn2cc(Br)cn2)cc1)N1CCOCC1 | -13.6
CCn1nc(C)c2nc(C)nc(NC3CCCC3)c21 | 9.12
Cc1cc(C(F)(F)F)nn1C(C)C(=O)NN1CCN(C)CC1 (stereo unspecified) | 20.4
Cc1ccc(CNC(=O)Cn2ncc3c2c(C)nn3C)cc1 | 22.2
CCC(O)Cn1nc(-c2ccc(C(=O)O)cc2)cc1-c1ccc(F)cc1 (stereo unspecified) | 1.24
COCCN1CCCC(c2ccnc3c(C(N)=O)cnn23)C1 (stereo unspecified) | 2.05
Fc1ccc(-c2cnc(C3CCNCC3)cn2)cc1 | -7.14
CNC(=O)C1(C)CCCN1Cc1cnn(C)c1C (stereo unspecified) | 5.45
CC(=O)N1Cc2ccccc2OC2(CCN(C(=O)C3CC3)CC2)C1 | 9.91
O[C@H]1CN(Cc2cccc(C(F)(F)F)c2)CC[C@@]12CCCO2 | -19.6
CCSCCN1CCCN(S(C)(=O)=O)CC1 | -2.75

Structure (SMILES) | cytotoxicity at 10 µM [%]
Cc1cnn(-c2ccc(S(N)(=O)=O)cc2F)c1 | 1.64
COc1ccc(C2CCCN2c2ccc(C#N)cn2)c(OC)c1 (stereo unspecified) | -3.42
Cc1nccn1-c1ccc(CNS(=O)(=O)N2CCCC(C)C2)cn1 (stereo unspecified) | 5.39
CN1CCC(NC(=O)Nc2cnn(-c3ccccc3Cl)c2)C1=O (stereo unspecified) | -4.17
Cc1cccc(Oc2ccccc2CNC(=O)C2CCC(=O)NC2)c1 (stereo unspecified) | 10.6
CC1CN(C)c2ccccc2CN1CCn1cncn1 (stereo unspecified) | -12.7
Cc1ccc(CNCc2nccn2C)c(OC(C)(C)C)c1 | -2.58
Cc1csc(CN(C)C(C)C(=O)N2CCc3ccccc3C2)n1 (stereo unspecified) | -11.7
Cc1nc(S(=O)(=O)NCCC(=O)NCc2ccc(C#N)cc2)cn1C | 5.17
CS(=O)(=O)Cc1ccc(Cl)cc1NCc1ccccc1F | 6.8
Cc1cnc(CN2CCN(C(C)c3nc(C(C)C)no3)CC2)cn1 (stereo unspecified) | 9.74
N#Cc1ccccc1N1CCCN(CC(=O)Nc2ccc(Cl)cn2)CC1 | -0.539
Cc1cc(C)c(CNC(=O)C(C)Oc2ccccc2C#N)c(=O)[nH]1 (stereo unspecified) | 4.59
Cc1ccc(C(CNCc2cccn2C)N2CCOCC2)s1 (stereo unspecified) | 14.9
COc1ccc(CNCC2CCN(CCO)CC2)cc1F | -3.71
CCNC(=O)NC1CCN(c2ccc(S(=O)(=O)CC)cc2)CC1 | 7.89
Cc1c(C(=O)NCC(C)C)nnn1-c1cccc2c1CCN(C(C)C)C2 | -12.3
CN(c1ncc(C(N)=O)cc1Cl)C1CCC(c2ccccc2)CC1 (stereo unspecified) | 38.8
Cc1nc(C)n(C2CCCN(C(=O)CCc3cscn3)C2)n1 (stereo unspecified) | 6.74
CC(=O)NC(C)C(=O)N(Cc1ccc(C)c(C)c1)C1CC1 (stereo unspecified) | 8.77
CC(CCSc1ccccc1)N1CCN(C(=O)c2cccs2)CC1 (stereo unspecified) | 25.5
CC(C)(C)Cc1noc2ncc(C(=O)N3CCSCC3)cc12 | -0.779
CC(C)(C)C(O)CN1CCN(Cc2nccn2CC(F)(F)F)CC1 (stereo unspecified) | 4.77

Structure (SMILES) | cytotoxicity at 10 µM [%]
CN(C)C(CNC(=O)c1ncoc1-c1ccccc1)c1ccsc1 (stereo unspecified) | -0.303
Nc1c(Cl)cnn1C1CCN(Cc2ccccc2)C1 (stereo unspecified) | 0.648
O=C(NCc1ccco1)Nc1ccc2nc(N3CCOCC3)oc2c1 | 4.17
CC(C)(O)CN1CCN(C(=O)COCC(F)(F)F)CC1 | -12.9
Cc1nn(C(C)(C)C)c(C)c1C(=O)NCC1(C(N)=O)CCOCC1 | 3.28
Cc1nc(CN2CCCC(N(C)c3cnc4ccccc4n3)C2)no1 (stereo unspecified) | -14.6
CC(NC1CCN(CCc2ccncc2)CC1)c1cnn(C(C)C)c1 (stereo unspecified) | -4.97
CC(=O)N1CCN(C(=O)NCCCc2cn[nH]c2C)CC1 | 12.1
CCc1ncnc(N(C)CC2CCCCO2)c1F (stereo unspecified) | 3.17
CC(C)c1nnc(CNc2nc(-c3cccnc3)nc3c2CCC3)n1C | 8.74
CCc1ncc2c(n1)CN(Cc1nc(C)c(C)o1)CC2 | 2.92
O=C(CC1CC1)N1CCC2(CC1)CN(c1ccsc1)C(=O)CO2 | -73.1
Cc1cccc(CN2C(=O)CC[C@@H]3[C@H]2CCN3CC2CCOCC2)n1 | 5.89
COCC(=O)N1CC[C@H]2C[C@H](C)O[C@@H]2C1 | -0.877
COc1ccc(-n2nc(C)c(C(C)=O)c2C)cc1CO | 11.2
COc1cc2c(cc1CN1C[C@@H](CN3CCOCC3)[C@@H](CO)C1)CCC2 | -2.37
O=C(c1c[nH]c(=O)[nH]1)N1CCCC2(CCC(=O)N(C3CCCC3)C2)C1 (stereo unspecified) | -3.74
CCOc1ccccc1CN(CC)Cc1ccc(S(=O)(=O)NC)cc1 | -0.943
Cc1cc(C)cc(-n2ncc3c2CCCC3N)c1 (stereo unspecified) | 7.63
Cc1nc(CNC(=O)c2cc(Cn3ccnc3C(C)C)[nH]n2)sc1C | 2.99
Cc1ccc(C2(O)CCN(C(=O)c3ccc(S(N)(=O)=O)cc3)CC2)nc1 | -2.13
CN(C)C(C(=O)N1CC(Oc2ccccc2F)C1)c1ccc(F)cc1 (stereo unspecified) | 1.28
CC(C)=CCN1CC2(CCN(Cc3cccc(C#N)c3)CC2)CC1=O | -4.39

Structure (SMILES) | cytotoxicity at 10 µM [%]
O=C1CN(Cc2cc(O)c3cccc(F)c3n2)CCN1C1CCCC1 | 4.45
O=C(c1ccon1)N1CCc2ncnc(NCc3ccccn3)c2CC1 | 0.436
Cc1nc2ccc(-n3ncnc3[C@@H]3CCCN3S(C)(=O)=O)cc2s1 | -11.5
CN(C)CCN1CC2(CCCN(c3ncc(Cl)cc3F)C2)CCC1=O (stereo unspecified) | -13.6
COc1cc(OC)cc(-c2cccc3c2OC(CN)C3)c1 (stereo unspecified) | -53
CCNc1ncc(C(=O)NC2CCSC2)cn1 (stereo unspecified) | -8.85
CC(O)CN1CCN(Cc2cccc(C(=O)N3CCCCC3)c2)CC1 (stereo unspecified) | -4.83
Cc1cnn(CC2CCCN2Cc2cn3ccsc3n2)c1 (stereo unspecified) | -1.75
CC(C)c1noc(CCC(=O)N2CCN(Cc3ccncc3)CC2)n1 | -9.08
N#CC1(NC(=O)CN2CCC(c3ccnn3CCO)CC2)CCCC1 | 2.85
CN(Cc1cccc(F)c1)C(=O)CN1CCOC(Cn2cncn2)C1 (stereo unspecified) | -2.09
Cc1ccc(-c2nnc(CNCCn3cccn3)o2)cc1 | -26.1
Cc1nc(C)n(CC2CCCN2CCOc2cccc(F)c2)n1 (stereo unspecified) | -0.945
CCc1nc(C2CCCN2C(=O)c2cnc[nH]2)no1 (stereo unspecified) | -13.6
CNc1snc(C)c1C(=O)N1CCCC(n2ccnc2C)C1 (stereo unspecified) | -14.1
Cc1cnn(C2CCCN(C(=O)c3cc(Cl)c4c(c3)OCO4)C2)c1 (stereo unspecified) | -5.25
O=C(NC1CC1)C1CCN(c2snc3ccccc23)CC1 | -5.43
Cn1ccc(CN2CCC(OCCc3ccccc3)CC2)cc1=O | -4.43
Cc1cc(C(=O)N2CCCCC2C)ccc1NCC(=O)N1CCOCC1 (stereo unspecified) | 4.08
CN1CCN(c2cc(CNC(=O)c3ccc(=O)n(C)c3)ccn2)CC1 | -6.95
Cn1cc(Cl)cc1C(=O)N1CCN(Cc2ccsc2)CC1 | -2.86
CCn1ncc2c1CCCC2NCc1ccc(OC)c(C)c1 (stereo unspecified) | -8
COCCN1CCN(Cc2cccc(C(N)=O)c2)CC1C (stereo unspecified) | 0.794

Structure (SMILES) | cytotoxicity at 10 µM [%]
Cc1cc(C(=O)NCc2ccc(N3CCCC(C(N)=O)C3)cc2)[nH]n1 (stereo unspecified) | 4.23
O=C(NCC(F)(F)F)C1CSCN1S(=O)(=O)c1ccc(F)cc1 (stereo unspecified) | 1.85
N#Cc1ccccc1OCCN1CCCC1Cn1cccn1 (stereo unspecified) | -9.14
N#Cc1ccc(N2CC3(CCN(c4nccs4)C3)C2)nc1 | -12.5
CCOCc1cnc2n1CCN(C(=O)Cc1ccccn1)C2C (stereo unspecified) | 8.04
c1csc(CN2CCCn3cnc(COCC4CC4)c3C2)n1 | 9.7
O=C(c1cnccn1)N1CC[C@@H]2CO[C@@H](CN3CCCC3)[C@@H]2C1 | -1.19
O=C([C@H]1C[C@H]2OCC[C@H]2N(Cc2ccc(F)cc2)C1)N1CCCCO1 | -65.5
CN(C)Cc1cnc2n1CCN(C(=O)Cc1cccc(F)c1)CC2 | -11.7
Cc1ccc(OCC(=O)N2C[C@@H]3CN(C)CCO[C@@H]3C2)cc1 | -0.204
O=C(NCc1ccco1)[C@H]1CC[C@@H]2[C@@H](CCN2c2ncc(F)cn2)O1 | -78.4
CNC(=O)CN1CCOCC12CCN(CCc1ccccc1)CC2 | -76.8
CN1CCN(C(=O)c2nc3c(s2)CCCN3C(=O)C2CC2)CC1 | 1.82
CN(Cc1ccco1)[C@@H]1CN(Cc2cnn(C)c2)[C@@H]2CCCO[C@H]12 | -75.8
CC(C)CN1CCCC12CCN(c1nncs1)C2 (stereo unspecified) | 1.81
CNC(=O)[C@@]12CCO[C@@H]1CCN(Cc1cccc(C)c1)C2 | -78.4
COCCC(=O)N1CC[C@@H](N2CCOCC2)[C@@H]1Cc1ccccc1 | -70.4
O=C([C@H]1C[C@H]2OCC[C@H]2N(Cc2cccnc2)C1)N1CCCO1 | -2.83
CCNc1ncc(C(=O)NC2CCC(n3cnnc3)CC2)cn1 (stereo unspecified) | 9.45
